ChEMBL document CHEMBL1123248, “Chiral DNA gyrase inhibitors. 1. Synthesis and antimicrobial activity of the enantiomers of 6-fluoro-7-(1-piperazinyl)-1-(2'-trans-phenyl-1'-cyclopropyl)-1, 4-dihydro-4-oxoquinoline-3-carboxylic acid” (1986)
≈ marks a conversion by molar mass, not a printed value.

How the values were obtained:
Format in all cases: functional
Escherichia coli [1] = test: (§1) The compound was tested for its antimicrobial activity against Escherichia coli juhl (Ec) strain.
In short: (§2)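 MIC by twofold serial agar dilution in brain-heart infusion agar.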

Klebsiella aerogenes [2] = test: The compound was tested for its antimicrobial activity against Enterobacter aerogenes ATCC 13048 (Ea) strain.; in short: as §2
Pseudomonas aeruginosa [3] = test: The compound was tested evaluated for its antimicrobial activity against Pseudomonas aeruginosa A5007 (Pa(5)) strain.
In short: (§3)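 MICs were determined by twofold agar dilution on brain-heart infusion agar.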

[4] = system: Staphylococcus epidermidis; test: The compound was tested for its antimicrobial activity against Staphylococcus epidermidis 3519 (Se) strain.; in short: as §2
Streptococcus pyogenes [5] = test: The compound was tested for its antimicrobial activity against Streptococcus pyogenes 930 (Sp) strain.; in short: as §2
Staphylococcus aureus [6] = test: The compound was tested for its antimicrobial activity against Staphylococcus aureus CMX 68613 (Sa) strain.; in short: as §2
Enterococcus faecium [7] = test: The compound was tested for its antimicrobial activity against Streptococcus faecium ATCC 8043 (Sf) strain.; in short: as §2
Acinetobacter [8] = test: The compound was tested for its antimicrobial activity against Acinetobacter sp. CMX 669 (A) strain.; in short: as §2
Pseudomonas aeruginosa [9] = test: The compound was tested evaluated for its antimicrobial activity against Pseudomonas aeruginosa ( Pa(K)) strain.; in short: as §2
Staphylococcus aureus [10] = test: The compound was tested for its antimicrobial activity against Staphylococcus aureus ATCC 6538P (Sa(A)) strain; in short: as §3
Escherichia coli [11] = test: The compound was tested for its antimicrobial activity against Escherichia coli juhl (Ec) strain; in short: as §3
Escherichia coli [12] = test: The compound was tested for inhibition constant against DNA gyrase isolated from Escherichia coli
Klebsiella pneumoniae [13] = test: The compound was tested for its antimicrobial activity against Klebsiella pneumoniae 8045 (Kp) strain; in short: as §3
Micrococcus luteus [14] = test: The compound was tested for inhibition constant against DNA gyrase isolated from micrococcus luteus
Pseudomonas aeruginosa [15] = test: The compound was tested evaluated for its antimicrobial activity against Pseudomonas aeruginosa A5007 (Pa(5)) strain; in short: as §2
[16] = system: Staphylococcus epidermidis; test: (§4) The compound was tested for its antimicrobial activity against Staphylococcus epidermidis 3519 (Se) strain; in short: as §3
Streptococcus pyogenes [17] = test: The compound was tested for its antimicrobial activity against Streptococcus pyogenes 930 (Sp) strain; in short: as §3
Staphylococcus aureus [18] = test: The compound was tested for its antimicrobial activity against Staphylococcus aureus CMX 68613 (Sa) strain; in short: as §3
Enterococcus faecium [19] = test: The compound was tested for its antimicrobial activity against Streptococcus faecium ATCC 8043 (Sf) strain; in short: as §3
Klebsiella aerogenes [20] = test: The compound was tested for its antimicrobial activity against Enterobacter aerogenes ATCC 13048 (Ea) strain; in short: as §3
Acinetobacter [21] = test: The compound was tested for its antimicrobial activity against Acinetobacter sp. CMX 669 (A) strain; in short: as §3
Micrococcus luteus [22] = test: The compound was tested for its antimicrobial activity against Micrococcus luteus (MI) strain; in short: as §3
Pseudomonas aeruginosa [23] = test: The compound was tested evaluated for its antimicrobial activity against Pseudomonas aeruginosa ( Pa(K)) strain; in short: as §3
Escherichia coli [24] = test: as §1; in short: as §3; remark: listed apart in the source
[25] = system: Staphylococcus epidermidis; test: as §4; in short: as §2; remark: listed apart in the source
Klebsiella pneumoniae [26] = test: microbe, parasite or virus in culture
[27] = Staphylococcus aureus, ATCC 6538P, read-out: MIC
[28] = Pseudomonas aeruginosa, read-out: MIC
[29] = Streptococcus pyogenes, read-out: MIC
[30] = Staphylococcus aureus, read-out: MIC
[31] = Enterococcus faecium, ATCC 8043, read-out: MIC
[32] = Klebsiella aerogenes, ATCC 13048, read-out: MIC
[33] = Escherichia coli, read-out: MIC

Compound O=C(O)c1cn(-c2ccccc2)c2cc(N3CCNCC3)c(F)cc2c1=O has an MIC (Escherichia coli [1]) of 0.2 µg/mL (≈ 0.544 µM), an MIC (Klebsiella aerogenes [2]) of 0.39 µg/mL (≈ 1.06 µM) and an MIC (Pseudomonas aeruginosa [3]) of 0.78 µg/mL (≈ 2.12 µM). For the same compound, the MIC [4] was 1.56 µg/mL (≈ 4.25 µM), the MIC (Streptococcus pyogenes [5]) was 1.56 µg/mL (≈ 4.25 µM) and the MIC (Staphylococcus aureus [6]) was 0.39 µg/mL (≈ 1.06 µM). It also gave an MIC (Enterococcus faecium [7]) of 12.5 µg/mL (≈ 34 µM), an MIC (Acinetobacter [8]) of 0.78 µg/mL (≈ 2.12 µM) and an MIC (Pseudomonas aeruginosa [9]) of 1.56 µg/mL (≈ 4.25 µM). The MIC (Staphylococcus aureus [10]; [27]) was 0.39 µg/mL (≈ 1.06 µM).

O=C(O)c1cn(C2C[C@H]2c2ccccc2)c2cc(N3CCNCC3)c(F)cc2c1=O (stereo in doubt; 14) was tested, and the MIC (Escherichia coli [11]) was 25 µg/mL (≈ 61.4 µM), the Ki (Escherichia coli [12]) was 15.2 µg/mL (≈ 37.3 µM) and the MIC (Klebsiella pneumoniae [13]) was 6.2 µg/mL (≈ 15.2 µM). For the same compound, the Ki (Micrococcus luteus [14]) was 13.7 µg/mL (≈ 33.6 µM), the MIC (Pseudomonas aeruginosa [15]) was greater than 100 µg/mL and the MIC [16] was 1.56 µg/mL (≈ 3.83 µM). For the same compound, the MIC (Streptococcus pyogenes [17]) was 1.56 µg/mL (≈ 3.83 µM), the MIC (Staphylococcus aureus [18]) was 1.56 µg/mL (≈ 3.83 µM) and the MIC (Enterococcus faecium [19]) was 3.1 µg/mL (≈ 7.61 µM). The MIC (Staphylococcus aureus [10]) was 1.56 µg/mL (≈ 3.83 µM), the MIC (Klebsiella aerogenes [20]) was 50 µg/mL (≈ 123 µM) and the MIC (Acinetobacter [21]) was 25 µg/mL (≈ 61.4 µM). It also gave an MIC (Micrococcus luteus [22]) of 0.39 µg/mL (≈ 0.957 µM).

Work on O=C(O)c1cn(C2CC2)c2cc(N3CCNCC3)c(F)cc2c1=O [CIPROFLOXACIN] yielded a Ki (Escherichia coli [12]; Escherichia coli) of 0.9 µg/mL (≈ 2.72 µM), a Ki (Micrococcus luteus [14]; Micrococcus luteus) of 38 µg/mL (≈ 115 µM) and an MIC (Pseudomonas aeruginosa [23]; [28]) of 0.05 µg/mL (≈ 0.151 µM). For the same compound, the MIC (Pseudomonas aeruginosa [15]) was 0.1 µg/mL (≈ 0.302 µM), the MIC [16] was 0.2 µg/mL (≈ 0.604 µM) and the MIC (Streptococcus pyogenes [17]; [29]) was 0.39 µg/mL (≈ 1.18 µM). The MIC (Staphylococcus aureus [18]; [30]) was 0.2 µg/mL (≈ 0.604 µM), the MIC (Enterococcus faecium [19]; [31]) was 0.39 µg/mL (≈ 1.18 µM) and the MIC (Staphylococcus aureus [10]; [27]) was 0.2 µg/mL (≈ 0.604 µM). The MIC (Klebsiella aerogenes [20]; [32]) was 0.05 µg/mL (≈ 0.151 µM), the MIC (Acinetobacter [21]) was 3.1 µg/mL (≈ 9.36 µM) and the MIC (Micrococcus luteus [22]) was 1.56 µg/mL (≈ 4.71 µM).

O=C(O)c1cn(C2C[C@@H]2c2ccccc2)c2cc(N3CCNCC3)c(F)cc2c1=O (stereo partly specified) was tested, and the MIC (Klebsiella aerogenes [2]) was 12.5 µg/mL (≈ 30.7 µM), the Ki (Escherichia coli [12]; Escherichia coli) was 12.1 µg/mL (≈ 29.7 µM) and the MIC (Escherichia coli [24]) was 12.5 µg/mL (≈ 30.7 µM). It also gave an MIC (Klebsiella pneumoniae [13]) of 3.1 µg/mL (≈ 7.61 µM), a Ki (Micrococcus luteus [14]; Micrococcus luteus) of 9.6 µg/mL (≈ 23.6 µM) and an MIC (Pseudomonas aeruginosa [23]; [28]) of 100 µg/mL (≈ 245 µM). It also gave an MIC (Pseudomonas aeruginosa [3]) greater than 50 µg/mL, an MIC (Streptococcus pyogenes [17]; [29]) of 0.78 µg/mL (≈ 1.91 µM) and an MIC (Staphylococcus aureus [6]) of 0.78 µg/mL (≈ 1.91 µM). It also gave an MIC (Enterococcus faecium [19]; [31]) of 1.56 µg/mL (≈ 3.83 µM), an MIC [25] of 1.56 µg/mL (≈ 3.83 µM) and an MIC (Staphylococcus aureus [10]; [27]) of 0.78 µg/mL (≈ 1.91 µM). The MIC (Acinetobacter [21]) was 6.2 µg/mL (≈ 15.2 µM) and the MIC (Micrococcus luteus [22]) was 0.39 µg/mL (≈ 0.957 µM).

CCn1cc(C(=O)O)c(=O)c2cc(F)c(N3CCNCC3)cc21 [NORFLOXACIN] was tested, and the MIC (Escherichia coli [11]; [33]) was 0.1 µg/mL (≈ 0.313 µM), the MIC (Klebsiella aerogenes [2]) was 0.2 µg/mL (≈ 0.626 µM) and the Ki (Escherichia coli [12]; Escherichia coli) was 1 µg/mL (≈ 3.13 µM). For the same compound, the MIC (Klebsiella pneumoniae [13]) was 0.1 µg/mL (≈ 0.313 µM), the Ki (Micrococcus luteus [14]; Micrococcus luteus) was 72 µg/mL (≈ 225 µM) and the MIC (Pseudomonas aeruginosa [23]; [28]) was 0.39 µg/mL (≈ 1.22 µM). For the same compound, the MIC (Pseudomonas aeruginosa [15]) was 0.39 µg/mL (≈ 1.22 µM), the MIC (Streptococcus pyogenes [17]; [29]) was 3.1 µg/mL (≈ 9.71 µM) and the MIC (Staphylococcus aureus [18]; [30]) was 0.78 µg/mL (≈ 2.44 µM). The MIC (Enterococcus faecium [19]; [31]) was 0.78 µg/mL (≈ 2.44 µM), the MIC [25] was 1.56 µg/mL (≈ 4.89 µM) and the MIC (Staphylococcus aureus [10]; [27]) was 0.78 µg/mL (≈ 2.44 µM). The MIC (Acinetobacter [21]) was 6.2 µg/mL (≈ 19.4 µM).

O=C(O)c1cn(C2C[C@H]2c2ccccc2)c2cc(N3CCNCC3)c(F)cc2c1=O (stereo in doubt; 5) was tested, and the MIC (Escherichia coli [11]; [33]) was 50 µg/mL (≈ 123 µM), the Ki (Escherichia coli [12]; Escherichia coli) was 14.2 µg/mL (≈ 34.9 µM) and the MIC (Klebsiella pneumoniae [26]) was 12.5 µg/mL (≈ 30.7 µM). The Ki (Micrococcus luteus [14]) was 38 µg/mL (≈ 93.3 µM), the MIC (Pseudomonas aeruginosa [23]) was 100 µg/mL (≈ 245 µM) and the MIC (Pseudomonas aeruginosa [23]; [28]) was 100 µg/mL (≈ 245 µM). For the same compound, the MIC (Pseudomonas aeruginosa [3]) was greater than 100 µg/mL, the MIC [4] was 3.1 µg/mL (≈ 7.61 µM) and the MIC (Streptococcus pyogenes [17]; [29]) was 3.1 µg/mL (≈ 7.61 µM). The MIC (Staphylococcus aureus [18]; [30]) was 3.1 µg/mL (≈ 7.61 µM), the MIC (Enterococcus faecium [19]; [31]) was 6.2 µg/mL (≈ 15.2 µM) and the MIC (Staphylococcus aureus [10]; [27]) was 3.1 µg/mL (≈ 7.61 µM). For the same compound, the MIC (Klebsiella aerogenes [20]; [32]) was 50 µg/mL (≈ 123 µM) and the MIC (Acinetobacter [21]) was 100 µg/mL (≈ 245 µM).
